Converted amounts (≈) assume the structure as drawn.
System: not listed separately
Experiment: Antioxidant activity assessed as nitric oxide radical scavenging activity after 150 mins
Type: functional
Details: not given
Summary of the method: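 10 mM sodium nitroprusside (4 mL), PBS pH 7.4 (1 mL) and sample or ascorbic acid in DMSO (1 mL, 12.5–100 µg/mL), incubated 150 min at 25 °C. Nitrite detected with sulphanilic acid (5 min) then naphthylethylenediamine (30 min, diffused light). Read at […]. Triplicate. % inhibition = [1 − (Vt/Vc)] × 100. IC50 derived from it.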

Structure (SMILES)	IC50
Cn1c(NN)nc(-c2ccc(Cl)cc2)c(C#N)c1=O	59 µg/mL (≈ 214 µM)
CCOC(=O)c1cnn(-c2nc(-c3cccs3)c(C#N)c(=O)n2C)c1N	98 µg/mL (≈ 265 µM)

System: not listed separately
Experiment: Antioxidant activity assessed as hydrogen peroxide scavenging activity after 10 mins
Type: functional
Details: not given
Summary of the method: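 H2O2 (20 mM) in PBS pH 7.4. 1 mL of sample or ascorbic acid in methanol (12.5–100 µg/mL) added to 2 mL H2O2 solution. A230 read after 10 min. % inhibition = [1 − (Vt/Vc)] × 100. Triplicate, averaged. IC50 derived from % inhibition across concentrations.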

Structure (SMILES)	IC50
Cn1c(NN)nc(-c2ccc(Cl)cc2)c(C#N)c1=O	41 µg/mL (≈ 149 µM)
CCOC(=O)c1cnn(-c2nc(-c3cccs3)c(C#N)c(=O)n2C)c1N	109 µg/mL (≈ 294 µM)

System: not listed separately
Experiment: Antioxidant activity assessed as inhibition of lipid peroxidation using egg lecithin liposomes incubated for 1 hr
Type: functional
Details: not given
Summary of the method: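 Egg lecithin (3 mg/mL, phosphate buffer pH 7.4) sonicated 10 min to form liposomes. Sample or ascorbic acid (12.5–100 µg/mL) added. Peroxidation induced with FeCl3 and L-ascorbic acid, 1 h at 37 °C. Stopped with HCl/TCA/TBA/BHA, boiled 15 min, centrifuged, supernatant read at 532 nm. Triplicate. % inhibition vs control. IC50 derived.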

Structure (SMILES)	IC50
Cn1c(NN)nc(-c2ccc(Cl)cc2)c(C#N)c1=O	46 µg/mL (≈ 167 µM)
CCOC(=O)c1cnn(-c2nc(-c3cccs3)c(C#N)c(=O)n2C)c1N	97 µg/mL (≈ 262 µM)

System: not listed separately
Experiment: Antioxidant activity assessed as potassium ferricyanide ion reducing power after 20 mins
Type: functional
Details: not given
Summary of the method: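 Oyaizu method. Samples or ascorbic acid in DMF (12.5–100 µg/mL) mixed with 0.2 M phosphate buffer pH 6.6 and 1% potassium ferricyanide, 20 min at 50 °C. 10% TCA added, centrifuged. Supernatant mixed with water and 0.1% FeCl3, read at 700 nm. % = [(Vt/Vc) − 1] × 100. IC50 derived.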

Structure (SMILES)	IC50
Cn1c(NN)nc(-c2ccc(Cl)cc2)c(C#N)c1=O	44 µg/mL (≈ 160 µM)
CCOC(=O)c1cnn(-c2nc(-c3cccs3)c(C#N)c(=O)n2C)c1N	79 µg/mL (≈ 213 µM)

System: not listed separately
Experiment: Antiinflammatory activity assessed as inhibition of albumin denaturation at 100 ug/ml by UV-visible spectrophotometry
Type: functional
Details: not given
Summary of the method: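 Compounds dissolved in minimal DMF, diluted in PBS pH 7.4 (final DMF <2.5%). 1 mL test solution (100 µg/mL) plus 1 mL 1% albumin in PBS, 15 min at 27 ± 1 °C, then heated 10 min at 60 ± 1 °C. After cooling, turbidity read at 660 nm. % inhibition = [(Vt/Vc) − 1] × 100 against a no-drug control. Triplicate, averaged. Diclofenac standard.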

Structure (SMILES)	inhibition
Cn1c(NN)nc(-c2ccc(Cl)cc2)c(C#N)c1=O	61.2%
CCOC(=O)c1cnn(-c2nc(-c3cccs3)c(C#N)c(=O)n2C)c1N	44.6%

System: Metaphire posthuma
Experiment: Anthelmintic activity against Pheretima posthuma assessed as time taken for complete parasite paralysis at 0.1% w/v
Type: functional
Details: not given
Summary of the method: (§1)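 Earthworms (Pheretima posthuma) exposed to test solutions at 0.1, 0.2 and 0.5% w/v; time in minutes to complete paralysis (worms motionless) recorded. Albendazole as standard. Mean of three determinations ± S.D.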

Structure (SMILES)	Time
Cn1c(NN)nc(-c2ccc(Cl)cc2)c(C#N)c1=O	42.1 min
CCOC(=O)c1cnn(-c2nc(-c3cccs3)c(C#N)c(=O)n2C)c1N	42.48 min

System: Metaphire posthuma
Experiment: Anthelmintic activity against Pheretima posthuma assessed as time taken for complete parasite paralysis at 0.2% w/v
Type: functional
Details: not given
Summary of the method: as §1

Structure (SMILES)	Time
Cn1c(NN)nc(-c2ccc(Cl)cc2)c(C#N)c1=O	40.13 min
CCOC(=O)c1cnn(-c2nc(-c3cccs3)c(C#N)c(=O)n2C)c1N	40.12 min

System: Metaphire posthuma
Experiment: Anthelmintic activity against Pheretima posthuma assessed as time taken for complete parasite paralysis at 0.5% w/v
Type: functional
Details: not given
Summary of the method: as §1

Structure (SMILES)	Time
Cn1c(NN)nc(-c2ccc(Cl)cc2)c(C#N)c1=O	37.67 min
CCOC(=O)c1cnn(-c2nc(-c3cccs3)c(C#N)c(=O)n2C)c1N	43.59 min

System: Metaphire posthuma
Experiment: Anthelmintic activity against Pheretima posthuma assessed as time taken for parasite death at 0.1% w/v
Type: functional
Details: not given
Summary of the method: (§2)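 Earthworms (Pheretima posthuma, spelled Perituma posthuma in text) exposed to test compounds at 0.1, 0.2 and 0.5% w/v. Albendazole served as standard, with an untreated control. Paralysis was recorded as the time until worms became motionless, then time to death was recorded, in minutes. Each value is the mean of three determinations with S.D.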

Structure (SMILES)	Time
Cn1c(NN)nc(-c2ccc(Cl)cc2)c(C#N)c1=O	58.3 min
CCOC(=O)c1cnn(-c2nc(-c3cccs3)c(C#N)c(=O)n2C)c1N	47.38 min

System: Metaphire posthuma
Experiment: Anthelmintic activity against Pheretima posthuma assessed as time taken for parasite death at 0.2% w/v
Type: functional
Details: not given
Summary of the method: as §2

Structure (SMILES)	Time
Cn1c(NN)nc(-c2ccc(Cl)cc2)c(C#N)c1=O	46.45 min
CCOC(=O)c1cnn(-c2nc(-c3cccs3)c(C#N)c(=O)n2C)c1N	49.67 min

System: Metaphire posthuma
Experiment: Anthelmintic activity against Pheretima posthuma assessed as time taken for parasite death at 0.5% w/v
Type: functional
Details: not given
Summary of the method: as §2

Structure (SMILES)	Time
Cn1c(NN)nc(-c2ccc(Cl)cc2)c(C#N)c1=O	42.54 min
CCOC(=O)c1cnn(-c2nc(-c3cccs3)c(C#N)c(=O)n2C)c1N	47.44 min

System: Escherichia coli
Experiment: Antimicrobial activity against Escherichia coli at 25 ug/ml by agar plate diffusion technique
Type: functional
Details: read-out: IZ
Summary of the method: (§3)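 Agar plate diffusion against E. coli, P. aeruginosa, S. aureus and B. subtilis, with compounds at 25, 50 and 100 µg/mL. Streptomycin as standard.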

Structure (SMILES)	zone of inhibition at 25 µg/mL
Cn1c(NN)nc(-c2ccc(Cl)cc2)c(C#N)c1=O	8.18 mm
CCOC(=O)c1cnn(-c2nc(-c3cccs3)c(C#N)c(=O)n2C)c1N	12.5 mm

System: Escherichia coli
Experiment: Antimicrobial activity against Escherichia coli at 50 ug/ml by agar plate diffusion technique
Type: functional
Details: read-out: IZ
Summary of the method: as §3

Structure (SMILES)	zone of inhibition at 50 µg/mL
Cn1c(NN)nc(-c2ccc(Cl)cc2)c(C#N)c1=O	10.9 mm
CCOC(=O)c1cnn(-c2nc(-c3cccs3)c(C#N)c(=O)n2C)c1N	13.1 mm

System: Escherichia coli
Experiment: Antimicrobial activity against Escherichia coli at 100 ug/ml by agar plate diffusion technique
Type: functional
Details: read-out: IZ
Summary of the method: as §3

Structure (SMILES)	zone of inhibition at 100 µg/mL
Cn1c(NN)nc(-c2ccc(Cl)cc2)c(C#N)c1=O	12.4 mm
CCOC(=O)c1cnn(-c2nc(-c3cccs3)c(C#N)c(=O)n2C)c1N	16.1 mm

System: Pseudomonas aeruginosa
Experiment: Antimicrobial activity against Pseudomonas aeruginosa at 25 ug/ml by agar plate diffusion technique
Type: functional
Details: read-out: IZ
Summary of the method: as §3

Structure (SMILES)	zone of inhibition at 25 µg/mL
Cn1c(NN)nc(-c2ccc(Cl)cc2)c(C#N)c1=O	7.64 mm
CCOC(=O)c1cnn(-c2nc(-c3cccs3)c(C#N)c(=O)n2C)c1N	9.67 mm

System: Pseudomonas aeruginosa
Experiment: Antimicrobial activity against Pseudomonas aeruginosa at 50 ug/ml by agar plate diffusion technique
Type: functional
Details: read-out: IZ
Summary of the method: as §3

Structure (SMILES)	zone of inhibition at 50 µg/mL
Cn1c(NN)nc(-c2ccc(Cl)cc2)c(C#N)c1=O	10.2 mm
CCOC(=O)c1cnn(-c2nc(-c3cccs3)c(C#N)c(=O)n2C)c1N	12.7 mm

System: Pseudomonas aeruginosa
Experiment: Antimicrobial activity against Pseudomonas aeruginosa at 100 ug/ml by agar plate diffusion technique
Type: functional
Details: read-out: IZ
Summary of the method: as §3

Structure (SMILES)	zone of inhibition at 100 µg/mL
Cn1c(NN)nc(-c2ccc(Cl)cc2)c(C#N)c1=O	14.9 mm
CCOC(=O)c1cnn(-c2nc(-c3cccs3)c(C#N)c(=O)n2C)c1N	18.8 mm

System: Bacillus subtilis
Experiment: Antimicrobial activity against Bacillus subtilis at 25 ug/ml by agar plate diffusion technique
Type: functional
Details: read-out: IZ
Summary of the method: as §3

Structure (SMILES)	zone of inhibition at 25 µg/mL
Cn1c(NN)nc(-c2ccc(Cl)cc2)c(C#N)c1=O	10.2 mm
CCOC(=O)c1cnn(-c2nc(-c3cccs3)c(C#N)c(=O)n2C)c1N	12.9 mm

System: Bacillus subtilis
Experiment: Antimicrobial activity against Bacillus subtilis at 50 ug/ml by agar plate diffusion technique
Type: functional
Details: read-out: IZ
Summary of the method: as §3

Structure (SMILES)	zone of inhibition at 50 µg/mL
Cn1c(NN)nc(-c2ccc(Cl)cc2)c(C#N)c1=O	16 mm
CCOC(=O)c1cnn(-c2nc(-c3cccs3)c(C#N)c(=O)n2C)c1N	15.1 mm

System: Bacillus subtilis
Experiment: Antimicrobial activity against Bacillus subtilis at 100 ug/ml by agar plate diffusion technique
Type: functional
Details: read-out: IZ
Summary of the method: as §3

Structure (SMILES)	zone of inhibition at 100 µg/mL
Cn1c(NN)nc(-c2ccc(Cl)cc2)c(C#N)c1=O	24.1 mm
CCOC(=O)c1cnn(-c2nc(-c3cccs3)c(C#N)c(=O)n2C)c1N	18.7 mm

System: Staphylococcus aureus
Experiment: Antimicrobial activity against Staphylococcus aureus at 25 ug/ml by agar plate diffusion technique
Type: functional
Details: read-out: IZ
Summary of the method: as §3

Structure (SMILES)	zone of inhibition at 25 µg/mL
Cn1c(NN)nc(-c2ccc(Cl)cc2)c(C#N)c1=O	11.2 mm
CCOC(=O)c1cnn(-c2nc(-c3cccs3)c(C#N)c(=O)n2C)c1N	11.8 mm

System: Staphylococcus aureus
Experiment: Antimicrobial activity against Staphylococcus aureus at 50 ug/ml by agar plate diffusion technique
Type: functional
Details: read-out: IZ
Summary of the method: as §3

Structure (SMILES)	zone of inhibition at 50 µg/mL
Cn1c(NN)nc(-c2ccc(Cl)cc2)c(C#N)c1=O	15.5 mm
CCOC(=O)c1cnn(-c2nc(-c3cccs3)c(C#N)c(=O)n2C)c1N	12.2 mm

System: Staphylococcus aureus
Experiment: Antimicrobial activity against Staphylococcus aureus at 100 ug/ml by agar plate diffusion technique
Type: functional
Details: read-out: IZ
Summary of the method: as §3

Structure (SMILES)	zone of inhibition at 100 µg/mL
Cn1c(NN)nc(-c2ccc(Cl)cc2)c(C#N)c1=O	20.6 mm
CCOC(=O)c1cnn(-c2nc(-c3cccs3)c(C#N)c(=O)n2C)c1N	16.5 mm

System: Candida albicans
Experiment: Antimicrobial activity against Candida albicans at 25 ug/ml by paper disc method
Type: functional
Details: read-out: IZ
Summary of the method: (§4)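 Paper disc method against A. niger and C. albicans, with compounds at 25, 50 and 100 µg/mL. Amphotericin-B as standard.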

Structure (SMILES)	zone of inhibition at 25 µg/mL
Cn1c(NN)nc(-c2ccc(Cl)cc2)c(C#N)c1=O	12.8 mm
CCOC(=O)c1cnn(-c2nc(-c3cccs3)c(C#N)c(=O)n2C)c1N	9.1 mm

System: Candida albicans
Experiment: Antimicrobial activity against Candida albicans at 50 ug/ml by paper disc method
Type: functional
Details: read-out: IZ
Summary of the method: as §4

Structure (SMILES)	zone of inhibition at 50 µg/mL
Cn1c(NN)nc(-c2ccc(Cl)cc2)c(C#N)c1=O	15.7 mm
CCOC(=O)c1cnn(-c2nc(-c3cccs3)c(C#N)c(=O)n2C)c1N	13.8 mm

System: Candida albicans
Experiment: Antimicrobial activity against Candida albicans at 100 ug/ml by paper disc method
Type: functional
Details: read-out: IZ
Summary of the method: as §4

Structure (SMILES)	zone of inhibition at 100 µg/mL
Cn1c(NN)nc(-c2ccc(Cl)cc2)c(C#N)c1=O	17.3 mm
CCOC(=O)c1cnn(-c2nc(-c3cccs3)c(C#N)c(=O)n2C)c1N	21.5 mm

System: Aspergillus niger
Experiment: Antimicrobial activity against Aspergillus niger at 25 ug/ml by paper disc method
Type: functional
Details: read-out: IZ
Summary of the method: as §4

Structure (SMILES)	zone of inhibition at 25 µg/mL
Cn1c(NN)nc(-c2ccc(Cl)cc2)c(C#N)c1=O	14.6 mm
CCOC(=O)c1cnn(-c2nc(-c3cccs3)c(C#N)c(=O)n2C)c1N	12.1 mm

System: Aspergillus niger
Experiment: Antimicrobial activity against Aspergillus niger at 50 ug/ml by paper disc method
Type: functional
Details: read-out: IZ
Summary of the method: as §4

Structure (SMILES)	zone of inhibition at 50 µg/mL
Cn1c(NN)nc(-c2ccc(Cl)cc2)c(C#N)c1=O	16.8 mm
CCOC(=O)c1cnn(-c2nc(-c3cccs3)c(C#N)c(=O)n2C)c1N	15.8 mm

System: Aspergillus niger
Experiment: Antimicrobial activity against Aspergillus niger at 100 ug/ml by paper disc method
Type: functional
Details: read-out: IZ
Summary of the method: as §4

Structure (SMILES)	zone of inhibition at 100 µg/mL
Cn1c(NN)nc(-c2ccc(Cl)cc2)c(C#N)c1=O	21.4 mm
CCOC(=O)c1cnn(-c2nc(-c3cccs3)c(C#N)c(=O)n2C)c1N	22.1 mm

— ChEMBL document CHEMBL1821590, “Novel dihydropyrimidines and its pyrazole derivatives: synthesis and pharmacological screening” (Eur J Med Chem, 2011)
